# Source: PubChem
# VIM-2 inh: VIM-2 metallo-beta-lactamase inhibitors, primary screen, biochemical, epi-absorbance readout, Pseudomonas aeruginosa enzyme; purified VIM-2, nitrocefin hydrolysis, epi-absorbance fluorescence; inhibition, % at 5.6 µM; hit rate 0.89% among 290,000; AID 1527, 2009;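 active = inhibition above the mean of all tested compounds plus 3 SD, cutoff set per screening run, cut at about 7.5% in these data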;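 note: red hydrolysis product quenches plate fluorescence so inhibitors raise well fluorescence; 0% = enzyme with DMSO and 100% = DMSO without enzyme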
# IMP-1 inhibitor: IMP-1 metallo-beta-lactamase inhibitors, primary screen, biochemical, epi-absorbance readout, Pseudomonas aeruginosa enzyme. purified IMP-1, nitrocefin hydrolysis, epi-absorbance fluorescence. inhibition, % at 5.6 µM. hit rate 0.45% among 290,000;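 active = inhibition above the mean plus 3 SD of all compounds in the same screening run, cut at about 4.5% in these data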;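 note: 0% = IMP-1 with DMSO and 100% = DMSO wells lacking enzyme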
#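 System: purified IMP-1; amount: IMP-1 0.2 nM before substrate addition; compound: single dose, 5.6 µM; times: 25 °C, 15 min preincubation, 25 min reaction; signal: Epi-absorbance via hydrolysed-nitrocefin quenching of white-plate fluorescence, 480/530 nm, EDTA stop; benchmarks: DMSO with and without IMP-1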
# PHOSPHO1 inh: PubChem AID 1565. recombinant PHOSPHO1, absorbance phosphatase assay. inhibition, % at 13.3 µM. hit rate 1.1% among 290,000; in the data active = inhibition above about 60%
# Target sequence (Q8TCT1 whole entry, looked up): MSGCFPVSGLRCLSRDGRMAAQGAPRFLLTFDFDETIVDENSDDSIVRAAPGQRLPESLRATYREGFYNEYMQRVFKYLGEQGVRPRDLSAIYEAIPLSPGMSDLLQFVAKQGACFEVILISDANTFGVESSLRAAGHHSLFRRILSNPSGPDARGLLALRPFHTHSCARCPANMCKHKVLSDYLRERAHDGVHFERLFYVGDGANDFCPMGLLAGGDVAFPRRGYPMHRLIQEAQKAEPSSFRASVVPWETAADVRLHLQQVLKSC
# PvdQ acylase: P. aeruginosa PvdQ acylase inhibitors, primary screen, biochemical, fluorescence, plate reader and imaging, single point; purified PvdQ acylase; inhibition, % at 10 µM; hit rate 0.063% among 340,000; PvdQ acylase [Pseudomonas aeruginosa LESB58]; in the data active = inhibition above about 30%, passing the limit was not always enough;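 note: 0% = vehicle neutral wells and 100% = reference inhibitor wells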
# Yeast superoxide: reduction of superoxide in aged yeast, primary screen, HTS; S. cerevisiae aged cells, superoxide DHE fluorescence; stronger effect = lower value; superoxide response (% of plate mean), % at 10 µM; hit rate 0.18% among 330,000;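 active = superoxide response under a set limit, about three screen SD below normal, cut at about 65% in these data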;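 note: yeast aged for seven days with compound at 30 °C before DHE staining; 100% = average MFI of all compound-treated wells on the plate with controls excluded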
# Starred values were filed as active, the others as inactive; · = no result shown; ! = repeats disagree. Rows were chosen to be rich in hits. Some 2.2% of all compounds tested hit in one or more screens of this group.
SMILES,VIM-2 inh,IMP-1 inhibitor,PHOSPHO1 inh,PvdQ acylase,Yeast superoxide
CCCN(CCC)CCNC(=O)c1cc2c(=O)n(C)c3ccccc3c2n1C,22*,-4,14,1,110
COc1ccc(S(=O)(=O)N2CCC(C(=O)NC3CC(C)(C)NC(C)(C)C3)CC2)cc1,-2,-3,70*,-17,85
NS(=O)(=O)c1ccc(NC(=S)NNC(=O)c2ccc(Br)o2)cc1,-7,5.2*,-127,-5,90
CCOC(=O)C1=C(CSc2nc(C)cc(C)c2C#N)OC(N)=C(C#N)C1c1ccccc1 (stereo not drawn),2,-1,91*,-8,112
CCOc1cccc(-c2nnc3sc(-c4ccco4)nn23)c1,-2,-3,64*,-2,135
CCCCOc1ccc(CN2CCC(O)CC2)cc1,-3,45*,22,-16,91
N=c1c(C(=O)NCC2CCCO2)cc2c(=O)n3ccccc3nc2n1C1CCCCC1 (stereo not drawn),2,0,-6,-54,130
CCCCN=Cc1c(C)[nH]n(-c2ccccc2)c1=S,-4,-2,68*,-13,103
ONC(=Nc1ccccc1Cl)c1c(F)cccc1F,·,·,·,5,88
C=CCc1cccc2cc(C(=O)Nc3ccc(S(=O)(=O)Nc4nnc(CC)s4)cc3)c(=O)oc12,-2,-2,85*,16,112
Cn1c(SC2C(=O)CC(C)(C)CC2=O)nnc1-c1ccco1,-1,-4,58,-1,111
Cn1c(N)c(C(=O)COC(=O)c2cc(S(=O)(=O)N3CCOCC3)ccc2F)c(=O)n(C)c1=O,·,·,·,-9,94
CCN(CC)c1ccc2cc(-c3nnc(-c4ccc(Br)cc4)o3)c(=O)oc2c1,-2,-2,·,·,·
O=C(COC(=O)c1cccc(OC(F)F)c1)Nc1cccc(S(=O)(=O)N2CCCC2)c1,·,·,·,23,82
COc1ccc(CC(=O)Oc2ccccc2C)cc1,1,1,13,-2,106
Cc1cccc(-n2cc(CN3CCN(Cc4nccn4C)CC3)c(-c3cccc(F)c3)n2)c1,-3,-4,61*,1,106
Cn1c(C(=O)N2CCCCCC2)cc2c(=O)n(C)c3ccccc3c21,8.2*,-2,-2,-14,92
CC1=NN(c2ccccc2)C(=O)/C1=C/c1ccc(-c2ccc(C)c(C(=O)O)c2)o1,·,·,·,-11,85
C/C(=N/NC(N)=S)c1cc2ccc(O)cc2oc1=O,1,0,-78,-12,97
Nc1cc(N)nc(SCC(=O)NC2CCCCCCC2)n1,·,·,·,-9,·
COC(=O)C(NNc1ccccc1)(NC(=O)c1ccc(F)cc1)C(F)(F)F (stereo not drawn),-2,-2,92*,0,96
S=c1c2c(nc3nc[nH]n13)CCC2,-2,-10,93*,-2,99
CC1CN(C(=O)C2CCCC2)C(C)CN1C(=O)C1CCCC1 (stereo not drawn),1,-5,60*,-6,95
CC(C(=O)NCc1ccc(Cl)cc1)n1cccc1C(=O)c1ccccc1 (stereo not drawn),0,1,60,-19,104
O=C(NCc1cnc2ccccn12)C1CCC(=O)N(Cc2ccccc2F)C1 (stereo not drawn),-1,-4,66*,-3,97
SMILES,VIM-2 inh,IMP-1 inhibitor,PHOSPHO1 inh,PvdQ acylase,Yeast superoxide
Fc1ccc(C(CCNCc2ccccn2)c2ccc(Cl)cc2)cc1 (stereo not drawn),-5,-4,24,-5,97
Fc1ccc(NC(=S)NN=C2CCCCCC2)cc1,-2,-5,100*,-13,94
COC(=O)COc1ccc(S(=O)(=O)N2CCN(c3ccccc3)CC2)cc1,-5,-3,1,-3,102
O=S(=O)(NCc1csc(-c2cccnc2)n1)c1ccc(Br)cc1,-2,-1,80*,-9,105
COc1ccc2cc3cc(C(=O)NCCCN4CCC(C)CC4)oc3nc2c1,9.9*,0,26,-4,89
COc1ccccc1Oc1ccc2c(c1)C(=O)N(c1ccc(O)cc1)C2=O,0,-3,10,-15,111
Clc1ncccc1-c1nc2ccccc2s1,0,-3,61*,-11,97
COc1ccc(C(=O)NC2CC2)cc1OC1CCN(Cc2ccc(NC(C)=O)cc2)CC1,-3,-3,22,-13,·
